Legend:
[1] = tested on: Homo sapiens; experiment: Ratio of RO4957463 AUC (infinity) to compound AUC (infinity) in human with creatinine clearance of 30-49 ml/min at 1500 mg, iv administered as single dose measured after 60 mins; assay type: ADME, organism-based; conditions: in vivo, 1 h
How it was run: (§1)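 Single 1,500 mg i.v. infusion over 60 min, eight subjects per renal-function group (creatinine clearance by Cockcroft-Gault at screening). Blood was sampled predose and at 1–48 h, and the plasma was stabilized 1:1 with 0.5 M MOPS pH 6.0, kept from light and frozen at −70°C. Parent and metabolite were measured by a validated bioanalytical method. Noncompartmental analysis: t1/2 = ln2/λz from ≥3 terminal points, Cmax/Tmax from raw data, ratio = AUC∞ metabolite/parent.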

[2] = tested on: Homo sapiens; experiment: Ratio of RO4957463 AUC (infinity) to compound AUC (infinity)) in human with creatinine clearance of =< 30 ml/min at 1500 mg, iv administered as single dose measured after 60 mins; assay type: ADME, organism-based; conditions: in vivo, 1 h; how it was run: as §1
[3] = tested on: Homo sapiens; experiment: Drug metabolism in human with creatinine clearance of 50-79 ml/min assessed as RO4957463 Tmax at 1500 mg, iv administered as single dose measured after 60 mins; assay type: ADME, organism-based; conditions: in vivo, 1 h; how it was run: as §1
[4] = Cmax in human with creatinine clearance of => 80 ml/min at 1500 mg, iv administered as single dose measured after 60 mins; assay type: ADME, organism-based; set-up: dose 1500 mg, route intravenous; conditions: in vivo; how it was run: as §1
[5] = tested on: Homo sapiens; experiment: Drug excretion in human with creatinine clearance of 30-49 ml/min at 1500 mg, iv administered as single dose after 24 hrs; assay type: ADME, organism-based; conditions: in vivo
How it was run: (§2)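 After a single 1,500 mg i.v. infusion over 60 min, urine was collected 0–6, 6–12 and 12–24 h post-dose, with volume and pH recorded. Aliquots were mixed 1:1 with 0.5 M MOPS, protected from light and frozen at −70°C. Parent and metabolite were assayed by a validated method. CLR = Ae24/plasma AUC24. n = 8 per group, mean ± SD.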

[6] = tested on: Homo sapiens; experiment: Drug metabolism in human with creatinine clearance of => 80 ml/min assessed as RO4957463 Tmax at 1500 mg, iv administered as single dose; assay type: ADME, organism-based; conditions: in vivo; how it was run: as §1
[7] = Total clearance in human with creatinine clearance of =< 30 ml/min at 1500 mg, iv administered as single dose after 60 mins after 60 mins; assay type: ADME, organism-based; conditions: in vivo
How it was run: (§3)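 Eight subjects per CL_CR group (Cockcroft-Gault) received 1,500 mg i.v. over 60 min. Plasma was sampled predose and from 1 to 48 h, mixed with equal-volume 0.5 M MOPS pH 6.0, frozen at −70°C light-protected, and assayed by a validated method. Parameters were derived noncompartmentally from actual times, with T_max taken from raw data as a median and CL/V_ss as means ± SD.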

[8] = tested on: Homo sapiens; experiment: Drug excretion in human with creatinine clearance of =< 30 ml/min at 1500 mg, iv administered as single dose after 24 hrs; assay type: ADME, organism-based; conditions: in vivo; how it was run: as §2
[9] = tested on: Homo sapiens; experiment: Drug metabolism in human with creatinine clearance of 50-79 ml/min assessed as RO4957463 AUC (infinity) at 1500 mg, iv administered as single dose measured after 60 mins; assay type: ADME, organism-based; set-up: dose 1500 mg, time infinity, route intravenous; conditions: in vivo, 1 h; how it was run: as §1
[10] = tested on: Homo sapiens; experiment: Drug metabolism in human with creatinine clearance of =< 30 ml/min assessed as RO4957463 Cmax at 1500 mg, iv administered as single dose measured after 60 mins; assay type: ADME, organism-based; set-up: dose 1500 mg, route intravenous; conditions: in vivo, 1 h; how it was run: as §1
[11] = Dose normalized excretion in human with creatinine clearance of 30-49 ml/min at 1500 mg, iv administered as single dose after 24 hrs; assay type: ADME, organism-based; conditions: in vivo, read-out: Activity; how it was run: as §2
[12] = tested on: Homo sapiens; experiment: Drug excretion in human with creatinine clearance of => 80 ml/min at 1500 mg, iv administered as single dose after 24 hrs; assay type: ADME, organism-based; conditions: in vivo; how it was run: as §2
[13] = Dose normalized excretion in human with creatinine clearance of =< 30 ml/min at 1500 mg, iv administered as single dose after 24 hrs; assay type: ADME, organism-based; conditions: in vivo, read-out: Activity; how it was run: as §2
[14] = Volume of distribution at steady state in human with creatinine clearance of 50-79 ml/min at 1500 mg, iv administered as single dose measured after 60 mins; assay type: ADME, organism-based; conditions: in vivo, read-out: Vdss; how it was run: as §3
[15] = Tmax in human with creatinine clearance of 30-49 ml/min at 1500 mg, iv administered as single dose; assay type: ADME, organism-based; conditions: in vivo; how it was run: as §3
[16] = Volume of distribution in healthy human at 700 mg, iv administered as single dose; assay type: ADME, organism-based; conditions: in vivo
[17] = Volume of distribution at steady state in human with creatinine clearance of =< 30 ml/min at 1500 mg, iv administered as single dose measured after 60 mins; assay type: ADME, organism-based; conditions: in vivo, read-out: Vdss; how it was run: as §3
[18] = Renal clearance in human with creatinine clearance of =< 30 ml/min at 1500 mg, iv administered as single dose after 24 hrs; assay type: ADME, organism-based, Kidney; conditions: in vivo, read-out: CL_renal (converted)
How it was run: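 Single 1,500 mg i.v. infusion over 60 min, with 8 subjects per renal-function group (CL_CR by Cockcroft-Gault at screening). Urine was collected at 0–6, 6–12 and 12–24 h, volume and pH recorded, and aliquots mixed 1:1 with 0.5 M MOPS. Samples were frozen at −70°C, protected from light, and assayed by a validated method. CL_R = A_e24/AUC₂₄.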

[19] = Apparent half-life in human with creatinine clearance of 30-49 ml/min at 1500 mg, iv administered as single dose; assay type: ADME, organism-based; conditions: in vivo; how it was run: as §1
[20] = Volume of distribution at steady state in human with creatinine clearance of => 80 ml/min at 1500 mg, iv administered as single dose measured after 60 mins; assay type: ADME, organism-based; conditions: in vivo, read-out: Vdss; how it was run: as §3
[21] = tested on: Homo sapiens; experiment: Ratio of RO4957463 AUC (infinity) to compound AUC (infinity) in human with creatinine clearance of 50-79 ml/min at 1500 mg, iv administered as single dose measured after 60 mins; assay type: ADME, organism-based; conditions: in vivo, 1 h; how it was run: as §1
[22] = tested on: Homo sapiens; experiment: Drug metabolism in human with creatinine clearance of 30-49 ml/min assessed as RO4957463 AUC (infinity) at 1500 mg, iv administered as single dose measured after 60 mins; assay type: ADME, organism-based; set-up: dose 1500 mg, route intravenous, time infinity; conditions: in vivo, 1 h; how it was run: as §1
[23] = tested on: Homo sapiens; experiment: Drug metabolism in human with creatinine clearance of 50-79 ml/min assessed as RO4957463 Cmax at 1500 mg, iv administered as single dose measured after 60 mins; assay type: ADME, organism-based; set-up: dose 1500 mg, route intravenous; conditions: in vivo, 1 h; how it was run: as §1
[24] = tested on: Homo sapiens; experiment: Drug metabolism in human with creatinine clearance of => 80 ml/min assessed as RO4957463 AUC (infinity) at 1500 mg, iv administered as single dose measured after 60 mins; assay type: ADME, organism-based; set-up: dose 1500 mg, route intravenous, time infinity; conditions: in vivo, 1 h; how it was run: as §1
[25] = AUC (infinity) in human with creatinine clearance of 30-49 ml/min at 1500 mg, iv administered as single dose measured after 60 mins; assay type: ADME, organism-based; set-up: dose 1500 mg, route intravenous, time infinity; conditions: plasma; how it was run: as §1
[26] = tested on: Homo sapiens; experiment: Drug metabolism in human with creatinine clearance of 30-49 ml/min assessed as RO4957463 Tmax at 1500 mg, iv administered as single dose; assay type: ADME, organism-based; conditions: in vivo; how it was run: as §1
[27] = tested on: Homo sapiens; experiment: Drug metabolism in human with creatinine clearance of 50-79 ml/min assessed as RO4957463 apparent half life at 1500 mg, iv administered as single dose; assay type: ADME, organism-based; conditions: in vivo; how it was run: as §1
[28] = tested on: Homo sapiens; experiment: Drug metabolism in human with creatinine clearance of 30-49 ml/min assessed as RO4957463 Cmax at 1500 mg, iv administered as single dose measured after 60 mins; assay type: ADME, organism-based; set-up: dose 1500 mg, route intravenous; conditions: in vivo, 1 h; how it was run: as §1
[29] = Total clearance in human with creatinine clearance of 50-79 ml/min at 1500 mg, iv administered as single dose measured after 60 mins; assay type: ADME, organism-based; conditions: in vivo; how it was run: as §3
[30] = Tmax in human with creatinine clearance of =< 30 ml/min at 1500 mg, iv administered as single dose; assay type: ADME, organism-based; conditions: in vivo; how it was run: as §3

## C[C@@H](O)[C@H]1C(=O)N2C(C(=O)O)=C(S[C@H]3C[C@@H](C(=O)N4CC[C@H](NC(=O)CNC(=N)N)C4)N(C)C3)[C@H](C)[C@H]12 [TOMOPENEM]
[1]
  Ratio: 0.21
[2]
  Ratio: 0.49
[3]
  Tmax: 1 h
[4]
  Cmax: 81400 ng/mL
[5]
  Activity: 939 mg
[6]
  Tmax: 1.01 h
[7]
  clearance: 25.3 mL/min
[8]
  Activity: 618 mg
[9]
  AUC: 37.3 µg·h/mL
[10]
  Cmax: 9630 ng/mL
[11]
  dose excreted at 24 h: 62.6%
[12]
  Activity: 862 mg
[13]
  dose excreted at 24 h: 41.2%
[14]
  Vd: 16.2 L
[15]
  Tmax: 1 h
[16]
  Vd: 17 L
[17]
  Vd: 16.4 L
[18]
  CL renal at 24 h: 9.83 mL/min
[19]
  half-life: 4.59 h
[20]
  Vd: 18.8 L
[21]
  Ratio: 0.12
[22]
  AUC: 115 µg·h/mL
[23]
  Cmax: 4310 ng/mL
[24]
  AUC: 18.5 µg·h/mL
[25]
  AUC(0-inf): 517 µg·h/mL
[26]
  Tmax: 5 h
[27]
  t1/2: 5.02 h
[28]
  Cmax: 5240 ng/mL
[29]
  clearance: 84.7 mL/min
[30]
  Tmax: 1.02 h

Reference: ChEMBL document CHEMBL1275441, “Effect of impaired renal function on the pharmacokinetics of tomopenem (RO4908463/CS-023), a novel carbapenem” (Antimicrob Agents Chemother, 2008)
